According to ChEMBL document CHEMBL4325900, “Antibacterial activity evaluation of synthetic novel pleuromutilin derivatives in vitro and in experimental infection mice” (2019):
In brackets after ≈: the same amount, converted by molar mass.

Columns and labels:
Staphylococcus aureus [1] = assay: Antibacterial activity against methicillin-sensitive Staphylococcus aureus after 24 hrs by NCCLS method; type: functional
Outline: (§1)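 Broth microdilution in Mueller-Hinton broth. Stocks at 1280 µg/mL in aqueous 10-20% DMSO were diluted to 128 µg/mL, then serially 2-fold diluted giving final concentrations of 64 down to 0.125 µg/mL. Overnight MHB cultures were diluted to 10^6~10^7 CFU/mL, and 100 µL was added per well. Plates ran 24 h at 37°C. MIC was read from OD against an MHB blank, in triplicate.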

Staphylococcus aureus [2] = assay: Antibacterial activity against methicillin-resistant Staphylococcus aureus after 24 hrs by NCCLS method; type: functional
Outline: (§2)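 Broth microdilution in Mueller-Hinton broth. Stocks at 1280 µg/mL in aqueous 10-20% DMSO, diluted to 128 µg/mL, then 2-fold serially to final 64 down to 0.125 µg/mL. Overnight MHB cultures diluted to 10^6~10^7 CFU/mL and added 1:1 to compound. Incubated 24 h at 37°C. MIC read from OD against MHB blank. Three parallels per concentration.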

[3] = tested on: Staphylococcus epidermidis; assay: Antibacterial activity against methicillin-sensitive Staphylococcus epidermidis after 24 hrs by NCCLS method; type: functional; outline: as §2
[4] = tested on: Staphylococcus epidermidis; assay: Antibacterial activity against methicillin-resistant Staphylococcus epidermidis after 24 hrs by NCCLS method; type: functional; outline: as §2
Enterococcus faecium = assay: Antibacterial activity against Enterococcus faecium after 24 hrs by NCCLS method; type: functional; outline: as §1
Enterococcus faecalis = assay: Antibacterial activity against Enterococcus faecalis after 24 hrs by NCCLS method; type: functional; outline: as §1
Escherichia coli [5] = assay: Antibacterial activity against Escherichia coli ATCC 11775 after 24 hrs by NCCLS method; type: functional; conditions: DSM 30083 = JCM 1649 = ATCC 11775, 24 h; outline: as §1
Pasteurella multocida = assay: Antibacterial activity against Pasteurella multocida after 24 hrs by NCCLS method; type: functional; outline: as §1
Staphylococcus aureus [6] = assay: Antibacterial activity against methicillin-resistant Staphylococcus aureus clinical isolates infected in ip dosed mouse assessed as reduction in bacterial infection administered 1 hr after infection and measured after 7 days; type: functional
Outline: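 Kunming mice, half male and half female, 19-23 g, 10 per group. Infected i.p. with 0.5 mL clinical MRSA isolate suspension (~10^7 CFU/mL). Single i.p. dose 1 h post-infection, five dose levels between 7.0 and 50.0 mg/kg depending on compound. Vehicle was DMSO:Tween-80:water 1:1:8, or water for valnemulin. ED50 by Probit analysis from survival after 7 days; 95% confidence ranges.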

Escherichia coli [7] = assay: Potency index, ratio of MIC for Valnemulin hydrochloride to MIC for test compound for antibacterial activity against Escherichia coli ATCC 11775 after 24 hrs by NCCLS method; type: functional, DSM 30083 = JCM 1649 = ATCC 11775
Staphylococcus aureus [8] = assay: Bactericidal activity against exponential phase of methicillin-resistant Staphylococcus aureus after 1 to 4 hrs by time kill kinetics assay; type: functional, organism-based
Outline: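 Exponential-phase S. aureus (4 h at 37°C, 120 rpm) diluted to ~2×10^7 CFU/mL in MHB and mixed 1:1 with MHB containing twice the desired compound concentration. Shaken at 37°C, 120 rpm. Samples at 1, 2, 3 and 4 h washed with PBS, diluted, spot-plated on MH agar, counted after ~18 h at 37°C as log10 CFU/mL. Triplicate, mean±s.d.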

Staphylococcus aureus [9] = assay: Antibacterial activity against methicillin-resistant Staphylococcus aureus infected in Kunming mouse assessed as mouse survival at 40 mg/kg, ig qd treated for 3 consecutive days and measured during compound treatment relative to control; type: functional; conditions: po
Outline: (§3)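 Female Kunming mice, 22±2 g, made neutropenic with cyclophosphamide i.p., 150 mg/kg 4 days and 100 mg/kg 1 day before infection. Infected i.p. with 0.5 mL suspension of clinical MRSA isolate. Intragastric dosing at 20 or 40 mg/kg/d, starting 1 h post-infection, once daily for 3 consecutive days. Survival monitored.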

Staphylococcus aureus [10] = assay: Antibacterial activity against methicillin-resistant Staphylococcus aureus infected in Kunming mouse assessed as mouse survival at 40 mg/kg, ig qd treated for 3 consecutive days and measured at day 5 relative to control; type: functional; conditions: po, 120 h; outline: as §3
Staphylococcus aureus [11] = assay: Antibacterial activity against methicillin-resistant Staphylococcus aureus infected in Kunming mouse assessed as mouse survival at 40 mg/kg, ig qd treated for 3 consecutive days and measured at day 6 relative to control; type: functional; conditions: po, 144 h; outline: as §3
Staphylococcus aureus [12] = assay: Antibacterial activity against methicillin-resistant Staphylococcus aureus infected in Kunming mouse assessed as mouse survival at 20 mg/kg, ig qd treated for 3 consecutive days and measured up to 10 days relative to control; type: functional; conditions: po, 240 h; outline: as §3

## C=C[C@]1(C)C[C@@H](OC(=O)CSc2nc(NC(=O)CN3CCC(CO)CC3)c3cc[nH]c3n2)[C@]2(C)[C@H](C)CC[C@]3(CCC(=O)[C@H]32)[C@@H](C)[C@@H]1O
Staphylococcus aureus [1]
  MIC: 0.25 mg/L (≈ 0.367 µM)
Staphylococcus aureus [2]
  MIC: 0.25 mg/L (≈ 0.367 µM)
[3]
  MIC: 0.125 mg/L (≈ 0.183 µM)
[4]
  MIC: 0.125 mg/L (≈ 0.183 µM)
Enterococcus faecium
  MIC: 0.25 mg/L (≈ 0.367 µM)
Enterococcus faecalis
  MIC: 64 mg/L (≈ 93.9 µM)
Escherichia coli [5]
  MIC: > 64 mg/L
Pasteurella multocida
  MIC: 64 mg/L (≈ 93.9 µM)

## C=C[C@]1(C)C[C@@H](OC(=O)CSc2nc(NC(=O)CN3CCN(c4ccccn4)CC3)c3cc[nH]c3n2)[C@]2(C)[C@H](C)CC[C@]3(CCC(=O)[C@H]32)[C@@H](C)[C@@H]1O
Staphylococcus aureus [1]
  MIC: 1 mg/L (≈ 1.37 µM)
Staphylococcus aureus [2]
  MIC: 0.5 mg/L (≈ 0.685 µM)
[3]
  MIC: 0.5 mg/L (≈ 0.685 µM)
[4]
  MIC: 0.5 mg/L (≈ 0.685 µM)
Enterococcus faecium
  MIC: 0.25 mg/L (≈ 0.342 µM)
Enterococcus faecalis
  MIC: 64 mg/L (≈ 87.7 µM)
Escherichia coli [5]
  MIC: > 64 mg/L
Pasteurella multocida
  MIC: > 64 mg/L

## C=C[C@]1(C)C[C@@H](OC(=O)CSc2nc(NC(=O)CN(CC)CC)c3cc[nH]c3n2)[C@]2(C)[C@H](C)CC[C@]3(CCC(=O)[C@H]32)[C@@H](C)[C@@H]1O
Staphylococcus aureus [1]
  MIC: 0.0625 mg/L (≈ 0.0977 µM)
Staphylococcus aureus [2]
  MIC: 0.0625 mg/L (≈ 0.0977 µM)
[3]
  MIC: 0.0625 mg/L (≈ 0.0977 µM)
[4]
  MIC: 0.125 mg/L (≈ 0.195 µM)
Enterococcus faecium
  MIC: 0.125 mg/L (≈ 0.195 µM)
Enterococcus faecalis
  MIC: 32 mg/L (≈ 50 µM)
Escherichia coli [5]
  MIC: 16 mg/L (≈ 25 µM)
Pasteurella multocida
  MIC: 64 mg/L (≈ 100 µM)
Staphylococcus aureus [6]
  ED50: 27.7 mg/kg
Escherichia coli [7]
  Ratio: 2

## C=C[C@]1(C)C[C@@H](OC(=O)CSC(C)(C)CNC(=O)[C@H](N)C(C)C)[C@]2(C)[C@H](C)CC[C@]3(CCC(=O)[C@H]32)[C@@H](C)[C@@H]1O.Cl [VALNEMULIN HYDROCHLORIDE]
Staphylococcus aureus [1]
  MIC: 0.25 mg/L
Staphylococcus aureus [2]
  MIC: 0.25 mg/L
[3]
  MIC: 0.125 mg/L
[4]
  MIC: 0.25 mg/L
Enterococcus faecium
  MIC: 0.125 mg/L
Enterococcus faecalis
  MIC: > 64 mg/L
Escherichia coli [5]
  MIC: 32 mg/L
Pasteurella multocida
  MIC: 16 mg/L
Staphylococcus aureus [8]
  Activity: Dose-dependent effect
Staphylococcus aureus [6]
  ED50: 13.5 mg/kg
Staphylococcus aureus [9]
  survival at 40 mg/kg: > 90%
Staphylococcus aureus [10]
  survival at 40 mg/kg: 70%
Staphylococcus aureus [11]
  survival at 40 mg/kg: 80%
Staphylococcus aureus [12]
  survival at 20 mg/kg: 30%

## C=C[C@]1(C)C[C@@H](OC(=O)CSc2nc(NC(=O)CN3CCC(N(C)C)CC3)c3cc[nH]c3n2)[C@]2(C)[C@H](C)CC[C@]3(CCC(=O)[C@H]32)[C@@H](C)[C@@H]1O
Staphylococcus aureus [1]
  MIC: 0.5 mg/L (≈ 0.719 µM)
Staphylococcus aureus [2]
  MIC: 1 mg/L (≈ 1.44 µM)
[3]
  MIC: 0.5 mg/L (≈ 0.719 µM)
[4]
  MIC: 0.5 mg/L (≈ 0.719 µM)
Enterococcus faecium
  MIC: 1 mg/L (≈ 1.44 µM)
Enterococcus faecalis
  MIC: 64 mg/L (≈ 92.1 µM)
Escherichia coli [5]
  MIC: > 64 mg/L
Pasteurella multocida
  MIC: 64 mg/L (≈ 92.1 µM)

## C=C[C@]1(C)C[C@@H](OC(=O)CSc2nc(NC(=O)CN3CCC(N4CCCCC4)CC3)c3cc[nH]c3n2)[C@]2(C)[C@H](C)CC[C@]3(CCC(=O)[C@H]32)[C@@H](C)[C@@H]1O
Staphylococcus aureus [1]
  MIC: 0.5 mg/L (≈ 0.68 µM)
Staphylococcus aureus [2]
  MIC: 0.5 mg/L (≈ 0.68 µM)
[3]
  MIC: 0.25 mg/L (≈ 0.34 µM)
[4]
  MIC: 0.5 mg/L (≈ 0.68 µM)
Enterococcus faecium
  MIC: 0.0625 mg/L (≈ 0.085 µM)
Enterococcus faecalis
  MIC: 64 mg/L (≈ 87.1 µM)
Escherichia coli [5]
  MIC: 64 mg/L (≈ 87.1 µM)
Pasteurella multocida
  MIC: 64 mg/L (≈ 87.1 µM)

## C=C[C@]1(C)C[C@@H](OC(=O)CSc2nc(NC(=O)CN3CCOCC3)c3cc[nH]c3n2)[C@]2(C)[C@H](C)CC[C@]3(CCC(=O)[C@H]32)[C@@H](C)[C@@H]1O
Staphylococcus aureus [1]
  MIC: 0.125 mg/L (≈ 0.191 µM)
Staphylococcus aureus [2]
  MIC: 0.25 mg/L (≈ 0.382 µM)
[3]
  MIC: 0.25 mg/L (≈ 0.382 µM)
[4]
  MIC: 0.25 mg/L (≈ 0.382 µM)
Enterococcus faecium
  MIC: 0.25 mg/L (≈ 0.382 µM)
Enterococcus faecalis
  MIC: 64 mg/L (≈ 97.9 µM)
Escherichia coli [5]
  MIC: 64 mg/L (≈ 97.9 µM)
Pasteurella multocida
  MIC: 32 mg/L (≈ 48.9 µM)

## C=C[C@]1(C)C[C@@H](OC(=O)CSc2nc(NC(=O)CN3CCCCC3)c3cc[nH]c3n2)[C@]2(C)[C@H](C)CC[C@]3(CCC(=O)[C@H]32)[C@@H](C)[C@@H]1O
Staphylococcus aureus [1]
  MIC: 0.0625 mg/L (≈ 0.0959 µM)
Staphylococcus aureus [2]
  MIC: 0.125 mg/L (≈ 0.192 µM)
[3]
  MIC: 0.0625 mg/L (≈ 0.0959 µM)
[4]
  MIC: 0.125 mg/L (≈ 0.192 µM)
Enterococcus faecium
  MIC: 0.125 mg/L (≈ 0.192 µM)
Enterococcus faecalis
  MIC: 32 mg/L (≈ 49.1 µM)
Escherichia coli [5]
  MIC: 64 mg/L (≈ 98.2 µM)
Pasteurella multocida
  MIC: 32 mg/L (≈ 49.1 µM)
Staphylococcus aureus [6]
  ED50: 19.7 mg/kg

## C=C[C@]1(C)C[C@@H](OC(=O)CSc2nc(NC(=O)CN3CCN(C)CC3)c3cc[nH]c3n2)[C@]2(C)[C@H](C)CC[C@]3(CCC(=O)[C@H]32)[C@@H](C)[C@@H]1O
Staphylococcus aureus [1]
  MIC: 0.125 mg/L (≈ 0.187 µM)
Staphylococcus aureus [2]
  MIC: 1 mg/L (≈ 1.5 µM)
[3]
  MIC: 0.25 mg/L (≈ 0.375 µM)
[4]
  MIC: 0.5 mg/L (≈ 0.75 µM)
Enterococcus faecium
  MIC: 0.5 mg/L (≈ 0.75 µM)
Enterococcus faecalis
  MIC: 64 mg/L (≈ 96 µM)
Escherichia coli [5]
  MIC: > 64 mg/L
Pasteurella multocida
  MIC: 32 mg/L (≈ 48 µM)
